STAT3 activator – IL-6 driven STAT3 reporter potentiators, primary screen, U3A cells, luciferase, luminescence, MLSCN library; IL-6 STAT3-luciferase reporter; 100% = signal with IL-6 EC80 alone; activation (% of control), % at 5.6 µM; 190,000 compounds, 0.91% hits;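 active means activation above the screen-wide mean of compound activation plus 3 SD, cut at about 130% in these data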;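 further: 0% = background luminescence of wells with medium and substrate only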
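Detection: reporter luminescence signal / Assay system: STAT1-lacking human U3A cells, STAT3 luciferase reporter / Incubation: compound pre-incubation 1 h before IL-6, then 6 h stimulation at 37 °C / Control set: IL-6-only high control / Read-out: % activation relative to IL-6 control / Probe or stimulus: Interleukin-6, 33 ng/mL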
STAT1 activator – STAT1 signaling activators, primary screen, cell-based, HTS, luciferase reporter; NIH 3T3 STAT1-luciferase reporter, IFN-gamma, luminescence; 100% = IFN-gamma alone, no compound; activation (% of control), % at 5.5 µM; 200,000 compounds, 2.6% hits;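 active means activation above the screen-wide mean activation plus 3 SD, cut at about 130% in these data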;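 further: raw ratio to IFN-gamma control signal so 100% means no change and 0% no light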
STAT1 blocker – STAT1 signaling inhibitors, primary screen, cell-based, HTS, luciferase reporter; 200,000 compounds, 0.35% hits; inhibition, % at 5.5 µM; NIH 3T3 STAT1-luciferase reporter, IFN-gamma, luminescence;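 active means inhibition above a set limit, the mean inhibition across all tested compounds plus 3 SD, cut at about 34% in these data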;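 further: 0% = IFN-gamma with DMSO and 100% = IFN-gamma with 300 µM nifuroxazide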
NF-kB neuron act – activators of NF-kB expression in neurons, primary screen, cell-based, HTS | human neuronal cells, NF-kB reporter expression; stronger effect = higher value | fold change at 12.5 µM | 190,000 compounds, 1.6% hits | AID 1239, 2008; in the data active means fold change above about 3.3
APP 5'UTR act – activators of APP 5'UTR luciferase reporter, primary screen, SH-SY5Y cells; SH-SY5Y APP 5'UTR luciferase reporter, luminescence; zero percent = DMSO vehicle wells; activation, % at 2 µM; 190,000 compounds, 1% hits;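 active means activation above a set limit, based on mean plus 3 SD of controls, cut at about 140% in these data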
STAT3 blocker – IL-6 driven STAT3 reporter inhibitors, primary screen, U3A cells, luciferase, luminescence, MLSCN library; inhibition, % at 5.5 µM; IL-6 STAT3-luciferase reporter; host cell line lacks STAT1; 190,000 compounds, 0.89% hits;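 active means inhibition above the mean inhibition across all screened compounds plus 3 SD, cut at about 44% in these data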;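 further: 0% = DMSO only wells and 100% = 100 µM nifuroxazide control wells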
Starred values were filed as active, the others as inactive; . = no result given. Rows were chosen to be rich in hits. Some 5.1% of all compounds tested hit in one or more screens of this group.

SMILES	STAT3 activator	STAT1 activator	STAT1 blocker	NF-kB neuron act	APP 5'UTR act	STAT3 blocker
N/C(=N\OC(=O)c1ccc2c(c1)OCO2)c1cccnc1	91	87	12	3.5*	118	12
COc1ccc(/C=C2\SC(=O)N(CCNC(=O)Cn3cnnn3)C2=O)cc1	124	138*	-41	3.7*	118	-21
CN1CCN(Cc2cn(C)nc2-c2ccccc2F)CC1c1ccccc1 (centres undefined)	104	96	3	1.2	6	7
COC(=O)c1sccc1NC(=O)c1c(C)noc1C	99	108	-9	1.1	-12	5
COc1ccc(OC)c(C(=O)COC(=O)c2cccnc2Cl)c1	85	83	18	1.4	8	21
c1cncc(Nc2nc(-c3cccs3)cs2)c1	141*	132*	-44	2.4	7	-48
COC(=O)Cc1c(OC)ccn(CCc2c[nH]c3ccccc23)c1=O	107	136*	-38	2.7	90	-3
Cc1cc(N2CCC(C)CC2)n2ncc(-c3ccccc3)c2n1	79	132*	-35	0.8	194*	29
O=C(NC1CSC/C1=N\O)c1ccccc1 (centres undefined)	98	107	-7	0.99	17	7
CC(C)Oc1ccc(Cc2cnc(=S)[nH]c2N)cc1	101	100	0	1.2	-4	3
C=CCOC(=O)C1=C[C@H](c2ccccc2)[C@@H](CCCO)[C@H](OCC)O1	.	87	16	1	11	.
Fc1ccc(-c2csc(N3CCC(c4ccccc4)C3)n2)cc1 (centres undefined)	107	147*	-53	3.9*	43	-4
Cc1nc2sc(-c3ccccc3)cc2c(=O)n1/N=C/N(C)C	90	147*	-53	2.4	103	21
O=C(O/N=C/c1ccc2c(c1)OCO2)c1ccccc1Cl	98	103	-4	3.7*	7	4
O=C(Cc1ccccc1)Nc1c2c(nn1-c1cccc(Cl)c1)CS(=O)(=O)C2	99	94	6	1.1	3	4
C/C(=N\NC(=O)c1nn(C)cc1Br)c1ccc(NC(=O)c2ccncc2)cc1	104	131*	-35	1.4	10	-7
C=CCn1c(C(C)NC(=O)c2cccc(C)c2)n[nH]c1=S (centres undefined)	98	96	4	3.3*	13	9
CCn1c2ccccc2c2cc(NC(=O)c3cc(OC)c(OC)c(OC)c3)ccc21	116	103	-3	3.2	-8	-8
O=C(CSc1nc2ccccc2[nH]1)Nc1ccc2c(c1)CCC2	106	105	-6	1.1	21	-4
COCCn1nnnc1C(c1cc2cc(C)ccc2[nH]c1=O)N1CCCCCC1 (centres undefined)	112	100	0	1.1	8	-6
Cc1ccc(OCc2nnc(SCC(=O)NCc3ccco3)n2C)cc1	100	93	2	1.1	3	3
N#Cc1cccc(-n2nnnc2-c2ccc3c(c2)OCO3)c1	113	112	-13	3.5*	28	-12
COc1ccc(-c2nc(NC(=O)C3CC(=O)N(c4ccc5c(c4)OCCO5)C3)sc2C)cc1 (centres undefined)	90	96	5	1	6	14
c1ccc(CCNc2nc3ccccc3s2)cc1	99	119	-21	2.2	31	8
Cc1ccc(C)c(Cn2c(=O)n(CCCC(=O)NCc3ccco3)c(=O)c3sccc32)c1	100	93	8	1.1	11	6
SMILES	STAT3 activator	STAT1 activator	STAT1 blocker	NF-kB neuron act	APP 5'UTR act	STAT3 blocker
Cc1ccc(NC(=O)c2ccc3nc[nH]c3c2)cc1C	91	143*	-47	3.2	106	10
Cc1nnc2n(c1=O)N=C(c1ccc(Cl)cc1)CS2	114	132*	-36	2.9	112	-20
COC(=O)c1ccccc1NC(=O)N1CCN(S(=O)(=O)c2ccc(Cl)cc2)CC1	104	105	-5	0.98	0	-5
COc1ccc(O)c(/C=N/n2c(-c3ccco3)csc2=Nc2cccnc2)c1	103	104	-4	0.96	1	-5
Cc1ccc2c(CC(=O)OC(C)C(=O)Nc3ncc(Cl)cc3Cl)coc2c1 (centres undefined)	105	115	-16	1.1	14	0
CSCc1ccc(C(=O)Nc2ccc(C(N)=O)cc2)cc1	98	147*	-53	1.8	85	9
Cc1ccccc1-c1nnc(SCC(=O)Nc2ccc(Cl)cc2)n1N	91	109	-10	0.93	2	18
O=C(COc1ccc(Br)cc1Cl)NC1CCCCC1	108	138*	-43	3.5*	77	-4
CC(/C=N/NC(=O)c1ccco1)=C\c1ccccc1	68	108	-9	5.9*	161*	41
COc1ccc(Br)cc1C(=O)Nc1cccc(NC(=O)c2ccco2)c1	82	94	6	0.3	-24	24
CC(C)c1ccc(OCC(=O)Nc2ccc(OC(F)(F)F)cc2)cc1	100	100	0	1.2	4	-5
Nc1nccc(-c2ccc(-n3cnc4ccccc43)cc2)n1	133*	99	1	0.75	13	-37
COc1ccc(C(=O)NN(C)c2nc(-c3ccccc3)nnc2C(F)(F)F)cc1	98	97	4	1.2	-11	10
Cc1cc(C(=O)COC(=O)c2ccc(N)c([N+](=O)[O-])c2)c(C)n1-c1ccc2c(c1)OCO2	81	86	16	0.86	-3	24
O=C(NNc1nc2cc3c(cc2s1)OCCO3)c1ccccc1	104	132*	-34	1.9	38	5
Cc1ccc2cc(COC(=O)c3ccco3)c(=O)[nH]c2c1	109	93	8	0.91	10	-5
O=c1c2[nH]c3ccccc3c2ncn1CCC1=CCCCC1	99	118	-20	1.3	35	4
CN(C)c1ccc(-c2noc(-c3ccccc3O)n2)cc1	68	97	3	1.5	144*	40
CC(OC(=O)c1ccco1)C(=O)NC1CCCCC1 (centres undefined)	106	99	1	1.1	4	-1
COc1ccc(N2CCN(c3cnc4ccccc4n3)CC2)cc1	101	133*	-38	2.2	65	9
CC(C)N=C1NN=C(c2ccc(F)cc2)CS1	82	102	-4	3.5*	136*	28
COc1ccc(C(=O)/C=C/Nc2ccc(C)cn2)cc1OC	95	143*	-46	5.2*	145*	10

Assay outcomes as filed in PubChem BioAssay.
